Compounds with a hit are over-represented: about 1.9% of the library has one in this group of screens.
SR-BI DiI-HDL act – activators of SR-BI mediated HDL lipid uptake; activation, % at 12.5 µM; CHO ldlA[mSR-BI] cells, DiI-HDL uptake fluorescence, 3 h; 100 = double the neutral-control signal; hit rate 0.096% among 320,000;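 active = mean replicate activation of at least 60% and every replicate at or above 60%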;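 note: 0% = median plate neutral-control signal and 100% = twice that signal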
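System: LDL receptor-deficient CHO ldlA cells overexpressing murine SR-BI | Timing: 3 h uptake period with compound, 37 °C | Medium: HEPES-buffered (25 mM, pH 7.4) F12 plus 0.5% BSA | Dosing: Single-point compound dose | Signal: Bottom-read fluorescence, 550/595 nm | Read-out: Retained DiI signal reflecting DiI-HDL uptake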
SR-BI DiI inh – inhibitors of mouse SR-BI mediated HDL lipid uptake. Q61009. ldlA[mSR-BI] CHO cells, DiI-HDL uptake fluorescence, 3 h. inhibition, % at 12.5 µM. hit rate 0.96% among 320,000. AID 488896;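 active = mean replicate inhibition of at least 70% and a set share of replicates each scoring 70 or more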;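 note: 0% = median of neutral control wells and 100% = median of positive control wells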
GRK2 aptamer HTS – inhibitors of human GRK2 displacing RNA aptamer | P25098 | inhibition of aptamer binding, % at 10 µM | bead flow cytometry, FAM-aptamer displacement from GRK2 | hit rate 0.59% among 330,000 | AID 488847;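 active = inhibition of aptamer binding above 40%, roughly 3 SD of noise, on plates passing a quality check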;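 note: median bead fluorescence of bound FAM aptamer so fluorescent compounds give negative values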
Target sequence (P25098 whole entry, looked up): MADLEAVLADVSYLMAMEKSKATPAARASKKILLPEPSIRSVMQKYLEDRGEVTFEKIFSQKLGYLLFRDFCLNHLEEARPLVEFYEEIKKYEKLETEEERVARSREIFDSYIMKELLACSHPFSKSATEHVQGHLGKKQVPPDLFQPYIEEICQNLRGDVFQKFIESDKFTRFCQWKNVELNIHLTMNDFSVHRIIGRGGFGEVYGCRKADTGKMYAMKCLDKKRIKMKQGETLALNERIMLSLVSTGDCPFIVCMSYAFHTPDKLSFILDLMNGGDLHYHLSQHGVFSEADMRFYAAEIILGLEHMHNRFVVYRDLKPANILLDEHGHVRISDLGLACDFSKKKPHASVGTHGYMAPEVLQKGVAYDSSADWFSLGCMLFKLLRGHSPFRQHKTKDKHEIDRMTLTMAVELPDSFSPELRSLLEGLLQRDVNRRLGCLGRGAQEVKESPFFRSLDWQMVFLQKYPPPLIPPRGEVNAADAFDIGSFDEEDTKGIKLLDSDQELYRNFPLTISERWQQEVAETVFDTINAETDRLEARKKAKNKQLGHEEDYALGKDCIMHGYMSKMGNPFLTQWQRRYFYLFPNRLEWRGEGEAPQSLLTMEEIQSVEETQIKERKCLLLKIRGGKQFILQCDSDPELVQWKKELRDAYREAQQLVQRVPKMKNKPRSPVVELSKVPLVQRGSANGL
Rin1-Abl PPI inh – blocks binding of human Rin1 to Abl; TR-FRET Rin1/Abl binding, biochemical; inhibition, % at 7.35 µM; hit rate 0.4% among 360,000; in the data active = inhibition above about 5%, passing the limit was not always enough
An asterisk follows results filed as active; ? = inconclusive; nt = not tested or not shown.

SMILES	SR-BI DiI-HDL act	SR-BI DiI inh	GRK2 aptamer HTS	Rin1-Abl PPI inh
O=C(CCl)Nc1cccc(S(=O)(=O)NC2=NCCC2)c1	13.5	-13.5	2.0	-7.1
CC(=O)Nc1ccc(C(=O)N/N=C/c2cc(Br)cc(Br)c2O)cc1	-135.1	135.1*	2.0	-1.0
CCN(CC)CC(=O)Nc1ccc2c(c1)Nc1ccccc1CC2	-81.6	81.6*	0.0	-3.1
CCN(Cc1ccccc1)C(=O)COC(=O)c1c(C)nsc1NC	-8.0	8.0	0.0	2.7
Cc1ccc(CNC(=O)CC(C)S(=O)(=O)c2ccc3c(c2)NC(=O)CO3)cc1 (centres undefined)	7.7	-7.7	0.0	2.7
CCC12C(=Nc3c(Cl)cccc31)C[C@@H]1CCN3C(=O)CCC[C@H]2[C@H]13 (some centres undefined)	-19.0	19.0	nt	-0.2
Cc1nc(NCCc2ccccc2F)c(C#N)c(C)c1[N+](=O)[O-]	-74.4	74.4*	0.0	0.9
COc1ccc(/C=N/Nc2nc(Nc3ccccc3)nc(N3CCCC3)n2)cc1[N+](=O)[O-]	-70.5	?	0.0	-1.7
CC1CCCN(Cc2nc(Cc3ccccc3Cl)no2)C1 (centres undefined)	nt	nt	0.0	-4.1
CC[C@]12c3[nH]c4ccc(Cl)cc4c3CCN1C(=O)[C@@H](CC(=O)NC/C=C(\C)CCC=C(C)C)C[C@@H]2C(=O)N1CCN(C(=O)c2ccco2)CC1	-11.0	11.0	0.0	-4.0
CCCNC(=O)C1(C)CCN(C(=O)c2ccc(OC)cc2OC)C1 (centres undefined)	nt	nt	nt	-4.7
CN(C)c1ncc(C2=C(Cl)C(=O)C(N3CCCC3)=C(Cl)C2=O)s1	16.0	-16.0	2.0	10.6*
C(=Cc1c[nH]c2ccccc12)c1nccc2ccccc12	-71.5	71.5*	nt	-9.0
CSCCNC(=O)c1cccc(Cl)c1	22.1	-22.1	0.0	-0.4
O=C(N/N=C/c1ccc(OC(F)F)cc1OC(F)F)c1cccc(S(=O)(=O)N2CCOCC2)c1	-82.8	82.8*	1.0	-2.4
COc1cccc(C(=O)N2N=C(c3ccccn3)CC2(O)C(F)(F)F)c1 (centres undefined)	240.5*	-240.5	3.0	-0.6
COc1cccc(-c2nc(N3CC(C)CC(C)C3)c3ccccc3n2)c1O (centres undefined)	12.9	-12.9	nt	0.2
COc1cc(OC)cc(C(=O)NC(=S)Nc2cc3oc4ccccc4c3cc2OC)c1	-80.6	80.6*	1.0	-5.7
O=C(NCCc1ccc2c(c1)OCCO2)c1cc(S(=O)(=O)N2CCCC2)ccc1Br	-8.3	8.3	nt	-0.2
O=Cc1c(Sc2ccccn2)nc2ccccn2c1=O	-77.3	77.3*	4.0	-5.7
Cc1ccc(C)c(C(=O)COC(=O)c2cc([N+](=O)[O-])ccc2N2CCOCC2)c1	-72.6	72.6*	2.0	1.2
O=C1Cc2ccccc2N1c1ccccc1	25.3	-25.3	0.0	2.3
Oc1cccc(Nc2nc(-c3ccccc3)nc3ccccc23)c1	-72.1	72.1*	1.0	-4.8
COc1ccc(-c2nc3ccc(C(=O)NCC(OC)OC)cc3nc2-c2ccc(OC)c(OC)c2)cc1OC	-75.5	75.5*	0.0	-3.6
Nc1ncnc2c1ccn2[C@H]1CN(Cc2ccc(Cl)cc2)C[C@@H](CO)O1	nt	nt	nt	5.2
SMILES	SR-BI DiI-HDL act	SR-BI DiI inh	GRK2 aptamer HTS	Rin1-Abl PPI inh
Cc1cccc(CN2CCN(CC(C)C)C(CCO)C2)n1 (centres undefined)	5.4	-5.4	1.0	-4.6
COc1ccc(C(=O)Nc2cc3c4c(c2)C(C)C(=O)N4CCC3)cc1OC (centres undefined)	-78.6	78.6*	5.0	0.1
CCOCc1nnc(NC(=O)CS(=O)(=O)c2ccc(C)cc2)s1	nt	nt	0.0	0.7
COc1cccc(OCC(=O)Nc2cc(Cl)ccc2Oc2ccccc2)c1	-87.1	87.1*	0.0	-4.1
CCCCNC(=O)C1(C)CCCCN1C(=O)c1ccno1 (centres undefined)	nt	nt	nt	-2.2
O=C(NN=Cc1ccccc1OC(F)F)c1cccc(S(=O)(=O)N2CCCC2)c1	-71.9	71.9*	1.0	-1.2
COc1ccc(-c2[nH]c(-c3cc(OC)c4c(c3)OCO4)nc2-c2ccccc2)cc1	-88.1	88.1*	0.0	-1.9
CCCCSc1nnc(-c2ccccc2)c2ccccc12	-73.9	73.9*	0.0	-0.3
Cc1ccc(S(=O)(=O)N(C)c2ccc(OCC(=O)NCC3(N(C)C)CCCCC3)cc2)cc1	-83.2	83.2*	1.0	-0.1
CN1C(=O)[C@H]2[C@@H](c3ccc(C(F)(F)F)cc3)N[C@]3(CCCN(CC4CCCCC4)C3=O)[C@H]2C1=O	nt	nt	nt	0.0

High-throughput results: PubChem BioAssay, several laboratories
